# Experimental data published in PMC3776227 (Biochemical Pharmacology, 2013).
# Assays:
# α1β1 GABAA receptors = α1β1 GABAA receptors (Rattus norvegicus, UniProt P15431+P62813); assay: IGABA modulation, two-microelectrode voltage clamp, Xenopus oocytes, α1β1; format: cell-based
# Outline: (§1)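 Rat GABAA subunit cRNAs were injected into stage V–VI Xenopus oocytes (10–50 nl, about 300–3000 pg/nl): α1β1 at 3:1, other αβ pairs at 1:1, and γ2S-containing receptors at α:β:γ 1:1:10. Oocytes were kept 24–48 h at 18 °C in ND96 with penicillin/streptomycin. Two-electrode voltage clamp was run at −70 mV in HEPES-buffered bath (pH 7,4).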
# α1β2 GABAA receptors = α1β2 GABAA receptors (Rattus norvegicus, UniProt P62813+P63138); assay: IGABA modulation, two-microelectrode voltage clamp, Xenopus oocytes, α1β2; format: cell-based
# Sequence of α1β2 GABAA receptors (P62813 28-455): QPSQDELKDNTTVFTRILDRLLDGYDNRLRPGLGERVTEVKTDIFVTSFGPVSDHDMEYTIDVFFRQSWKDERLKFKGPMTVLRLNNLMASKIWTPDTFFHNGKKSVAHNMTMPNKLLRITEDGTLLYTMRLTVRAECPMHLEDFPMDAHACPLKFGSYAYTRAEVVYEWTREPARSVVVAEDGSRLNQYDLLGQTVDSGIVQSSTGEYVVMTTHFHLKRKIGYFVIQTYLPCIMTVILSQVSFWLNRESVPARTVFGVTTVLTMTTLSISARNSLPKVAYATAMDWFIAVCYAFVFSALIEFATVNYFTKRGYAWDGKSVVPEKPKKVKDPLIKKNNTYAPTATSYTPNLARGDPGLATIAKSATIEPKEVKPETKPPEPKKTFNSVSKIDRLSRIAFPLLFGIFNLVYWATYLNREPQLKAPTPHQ
# Sequence of α1β2 GABAA receptors (P63138 25-474 limits assumed): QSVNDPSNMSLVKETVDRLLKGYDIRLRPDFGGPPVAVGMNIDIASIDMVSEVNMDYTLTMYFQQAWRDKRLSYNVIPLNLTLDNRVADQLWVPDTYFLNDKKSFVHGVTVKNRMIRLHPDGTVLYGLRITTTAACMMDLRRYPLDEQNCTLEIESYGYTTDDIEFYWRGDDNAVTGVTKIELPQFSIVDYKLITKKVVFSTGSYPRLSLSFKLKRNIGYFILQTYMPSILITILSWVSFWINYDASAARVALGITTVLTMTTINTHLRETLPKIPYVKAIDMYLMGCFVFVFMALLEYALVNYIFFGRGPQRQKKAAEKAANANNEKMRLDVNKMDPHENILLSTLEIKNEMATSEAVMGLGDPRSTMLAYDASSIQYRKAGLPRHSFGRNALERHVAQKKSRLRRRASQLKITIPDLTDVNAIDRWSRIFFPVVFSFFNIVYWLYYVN
# Outline: as §1
# α1β3 GABAA receptors = α1β3 GABAA receptors (Rattus norvegicus, UniProt P62813+P63079); assay: IGABA modulation, two-microelectrode voltage clamp, Xenopus oocytes, α1β3; format: cell-based
# Sequence of α1β3 GABAA receptors (P62813 28-455): as the sequence (P62813 28-455) above
# Sequence of α1β3 GABAA receptors (P63079 26-473): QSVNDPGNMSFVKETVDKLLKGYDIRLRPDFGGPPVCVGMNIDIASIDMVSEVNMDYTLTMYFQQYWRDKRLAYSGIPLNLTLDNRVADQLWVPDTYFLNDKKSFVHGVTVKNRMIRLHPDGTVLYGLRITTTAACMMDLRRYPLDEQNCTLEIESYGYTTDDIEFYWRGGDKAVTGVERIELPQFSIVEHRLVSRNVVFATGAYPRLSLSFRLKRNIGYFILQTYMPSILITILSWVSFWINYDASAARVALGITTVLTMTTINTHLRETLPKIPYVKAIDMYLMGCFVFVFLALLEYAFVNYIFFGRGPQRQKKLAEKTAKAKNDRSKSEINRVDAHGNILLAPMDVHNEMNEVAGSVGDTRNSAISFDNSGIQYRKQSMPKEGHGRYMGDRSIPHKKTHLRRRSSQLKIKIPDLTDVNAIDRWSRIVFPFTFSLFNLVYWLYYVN
# Outline: as §1
# α2β2 GABAA receptors = α2β2 GABAA receptors (Rattus norvegicus, UniProt P23576+P63138); assay: IGABA modulation, two-microelectrode voltage clamp, Xenopus oocytes, α2β2; format: cell-based
# Sequence of α2β2 GABAA receptors (P23576 29-451): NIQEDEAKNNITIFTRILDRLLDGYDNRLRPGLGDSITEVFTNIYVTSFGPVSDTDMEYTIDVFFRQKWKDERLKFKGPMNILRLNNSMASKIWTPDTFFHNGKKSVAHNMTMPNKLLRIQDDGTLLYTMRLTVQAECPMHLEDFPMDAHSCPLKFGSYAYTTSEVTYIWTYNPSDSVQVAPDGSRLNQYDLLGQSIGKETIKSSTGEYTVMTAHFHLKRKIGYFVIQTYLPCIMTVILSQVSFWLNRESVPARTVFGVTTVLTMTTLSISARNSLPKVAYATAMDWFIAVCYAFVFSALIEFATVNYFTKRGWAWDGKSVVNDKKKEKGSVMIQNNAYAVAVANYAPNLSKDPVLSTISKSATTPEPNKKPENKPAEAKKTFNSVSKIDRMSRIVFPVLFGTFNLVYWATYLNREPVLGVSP
# Sequence of α2β2 GABAA receptors (P63138 25-474 limits assumed): as the sequence (P63138 25-474 limits assumed) above
# Outline: as §1
# α3β2 GABAA receptors [1] = molecular target: T1, α3β2 GABAA receptors (Rattus norvegicus, UniProt P20236+P63138); assay: IGABA modulation, two-microelectrode voltage clamp, Xenopus oocytes, α3β2; format: cell-based
# T1 sequence (P20236 29-493): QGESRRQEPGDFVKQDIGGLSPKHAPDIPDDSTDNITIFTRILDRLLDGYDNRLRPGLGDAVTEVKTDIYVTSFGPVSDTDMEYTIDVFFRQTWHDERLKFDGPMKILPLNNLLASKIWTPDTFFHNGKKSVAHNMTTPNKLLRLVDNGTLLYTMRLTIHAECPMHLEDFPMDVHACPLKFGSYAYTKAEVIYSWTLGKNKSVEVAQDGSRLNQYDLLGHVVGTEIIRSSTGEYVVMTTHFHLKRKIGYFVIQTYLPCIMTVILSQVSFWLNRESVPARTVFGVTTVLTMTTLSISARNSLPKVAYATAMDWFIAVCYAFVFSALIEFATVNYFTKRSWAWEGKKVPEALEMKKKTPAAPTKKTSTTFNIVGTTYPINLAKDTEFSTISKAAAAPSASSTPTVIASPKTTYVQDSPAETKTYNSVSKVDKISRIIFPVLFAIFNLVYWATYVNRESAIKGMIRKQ
# T1 sequence (P63138 25-474 limits assumed): as the sequence (P63138 25-474 limits assumed) above
# Outline: as §1
# α5β2 GABAA receptors = α5β2 GABAA receptors (Rattus norvegicus, UniProt P19969+P63138); assay: IGABA modulation, two-microelectrode voltage clamp, Xenopus oocytes, α5β2; format: cell-based
# Sequence of α5β2 GABAA receptors (P19969 26-464): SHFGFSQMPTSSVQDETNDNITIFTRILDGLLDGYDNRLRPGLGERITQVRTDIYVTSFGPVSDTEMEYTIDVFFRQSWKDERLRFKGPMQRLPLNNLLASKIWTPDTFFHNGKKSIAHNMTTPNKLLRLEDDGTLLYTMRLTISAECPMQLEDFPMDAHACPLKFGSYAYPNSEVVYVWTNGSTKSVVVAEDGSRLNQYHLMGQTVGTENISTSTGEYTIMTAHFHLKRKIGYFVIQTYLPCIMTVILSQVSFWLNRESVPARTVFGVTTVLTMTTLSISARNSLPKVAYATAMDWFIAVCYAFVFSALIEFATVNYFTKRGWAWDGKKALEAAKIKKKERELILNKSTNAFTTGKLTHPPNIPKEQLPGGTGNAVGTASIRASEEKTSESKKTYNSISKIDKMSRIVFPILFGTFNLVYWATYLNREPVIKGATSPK
# Sequence of α5β2 GABAA receptors (P63138 25-474 limits assumed): as the sequence (P63138 25-474 limits assumed) above
# Outline: as §1
# TRPV1 channels = TRPV1 channels (Rattus norvegicus, UniProt O35433); assay: TRPV1 activation, two-microelectrode voltage clamp, Xenopus oocytes; format: cell-based
# Sequence of TRPV1 channels (O35433 whole entry, the tested form may be a part): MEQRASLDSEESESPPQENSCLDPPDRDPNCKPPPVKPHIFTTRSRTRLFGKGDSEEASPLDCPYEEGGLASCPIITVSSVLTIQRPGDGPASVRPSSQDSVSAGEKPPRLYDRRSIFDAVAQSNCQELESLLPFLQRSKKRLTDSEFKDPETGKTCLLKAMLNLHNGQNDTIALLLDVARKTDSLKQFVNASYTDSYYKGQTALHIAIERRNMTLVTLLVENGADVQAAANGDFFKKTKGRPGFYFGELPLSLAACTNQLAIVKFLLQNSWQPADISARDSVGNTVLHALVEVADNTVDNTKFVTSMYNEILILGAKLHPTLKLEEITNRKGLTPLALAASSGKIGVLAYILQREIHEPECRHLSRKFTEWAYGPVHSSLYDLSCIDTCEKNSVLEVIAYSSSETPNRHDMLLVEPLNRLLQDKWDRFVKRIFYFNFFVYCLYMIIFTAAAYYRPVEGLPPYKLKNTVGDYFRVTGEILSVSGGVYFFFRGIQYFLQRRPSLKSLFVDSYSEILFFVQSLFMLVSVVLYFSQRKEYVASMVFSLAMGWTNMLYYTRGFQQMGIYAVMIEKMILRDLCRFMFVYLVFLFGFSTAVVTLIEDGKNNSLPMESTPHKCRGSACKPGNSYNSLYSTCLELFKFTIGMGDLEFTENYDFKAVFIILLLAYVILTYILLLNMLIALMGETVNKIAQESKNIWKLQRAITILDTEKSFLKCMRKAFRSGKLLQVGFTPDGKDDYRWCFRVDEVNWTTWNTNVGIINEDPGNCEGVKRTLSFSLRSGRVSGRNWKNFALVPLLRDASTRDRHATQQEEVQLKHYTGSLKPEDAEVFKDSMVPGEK
# Outline: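 Rat TRPV1 cRNA was injected into Xenopus oocytes, which were stored 24–48 h at 18 °C. Two-electrode voltage clamp was run at −60 mV. Test compound (3–300 μM) was applied by fast perfusion. Peak inward current was normalised to a preceding 300 μM control response to the parent test compound in the same cell. Hill fit; n = 3–10 cells.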
# α3β2 GABAA receptors [2] = molecular target: T1, α3β2 GABAA receptors; assay: Shift of the GABA concentration-response curve by 100 μM compound; format: cell-based; details: enhancement not significant (p > 0.05)
# GABAA receptors = assay: Direct activation of GABAA receptors in the absence of GABA; format: cell-based, rat; details: up to 300 μM, no GABA
# C57BL/6N mice [3] = assay: Measurement of body temperature; format: in vivo; details: 3 h after injection, control 36.10 ± 0.10 °C
# C57BL/6N mice [4] = assay: Open Field Test; format: in vivo
# Outline: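 Male C57BL/6N mice (3–6 months) were dosed i.p. with test compound or vehicle (saline, 10% DMSO, 3% Tween 80, pH 7.4) 30 min before testing. Ambulation was tracked by infrared for 10 min in a 50 × 50 × 50 cm box at 150 lx, starting in the centre. Zones: border ≤8 cm from wall, centre 20 × 20 cm. ≥8 mice; ANOVA with Bonferroni.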
# C57BL/6N mice [5] = assay: Elevated Plus Maze Test; format: in vivo
# Outline: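 Test compound or vehicle (saline, 10% DMSO, 3% Tween 80, pH 7.4) was injected i.p. into male C57BL/6N mice (3–6 months) 30 min before a 5-min elevated plus maze trial. The maze stood 1 m high with 30 × 5 cm arms and 20 cm closed-arm walls, lit at 180 lx. Mice started in the centre facing an open arm; scoring was automated by video. ≥9 mice; ANOVA with Bonferroni.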
# C57BL/6N mice [6] = assay: Seizure threshold, pentylentetrazole; format: in vivo; details: for Seizure threshold (PTZ dose): 30 min before PTZ, control 39.4 ± 2.8
# α1β2γ2S GABAA receptors = α1β2γ2S GABAA receptors (Rattus norvegicus, UniProt P62813+P63138); details: piperine data taken from the literature; cited from earlier work
# Sequence of α1β2γ2S GABAA receptors (P62813 28-455): as the sequence (P62813 28-455) above
# Sequence of α1β2γ2S GABAA receptors (P63138 25-474 limits assumed): as the sequence (P63138 25-474 limits assumed) above
# Sequence of α1β2γ2S GABAA receptors (P18508 39-466 partner): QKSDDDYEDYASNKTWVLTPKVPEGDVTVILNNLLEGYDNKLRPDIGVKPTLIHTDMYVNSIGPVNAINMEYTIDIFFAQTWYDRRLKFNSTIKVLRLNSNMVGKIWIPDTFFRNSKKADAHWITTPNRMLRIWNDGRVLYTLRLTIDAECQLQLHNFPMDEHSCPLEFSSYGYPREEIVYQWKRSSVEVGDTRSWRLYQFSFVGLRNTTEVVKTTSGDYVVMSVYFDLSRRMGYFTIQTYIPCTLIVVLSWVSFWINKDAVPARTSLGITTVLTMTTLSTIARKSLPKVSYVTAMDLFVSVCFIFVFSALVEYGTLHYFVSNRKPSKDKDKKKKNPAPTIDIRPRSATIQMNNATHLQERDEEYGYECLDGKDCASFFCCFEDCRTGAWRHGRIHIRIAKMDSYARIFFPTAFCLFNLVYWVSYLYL
# [7] = read-out: Maximum stimulation of IGABA at EC3–7
# Sequence of α1β1 GABAA receptors (P62813 28-455): as the sequence (P62813 28-455) above
# Sequence of α1β1 GABAA receptors (P15431 26-474): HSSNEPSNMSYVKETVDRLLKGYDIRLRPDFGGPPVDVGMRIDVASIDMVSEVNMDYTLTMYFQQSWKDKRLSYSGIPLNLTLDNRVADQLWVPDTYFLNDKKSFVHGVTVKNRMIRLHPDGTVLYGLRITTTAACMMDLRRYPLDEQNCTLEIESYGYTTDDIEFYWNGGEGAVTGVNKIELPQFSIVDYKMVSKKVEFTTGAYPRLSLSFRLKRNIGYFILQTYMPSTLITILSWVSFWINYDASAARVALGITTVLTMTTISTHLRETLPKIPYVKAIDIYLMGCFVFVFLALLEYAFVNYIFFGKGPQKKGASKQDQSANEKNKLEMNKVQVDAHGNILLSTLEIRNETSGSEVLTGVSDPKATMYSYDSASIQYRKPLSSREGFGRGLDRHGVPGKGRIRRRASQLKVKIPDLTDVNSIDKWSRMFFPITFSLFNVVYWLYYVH
compound,measurement,setting,value
"O=C(/C=C/C=C/c1ccc2c(c1)OCO2)N1CCCCC1 [Piperine, 1-piperoylpiperidine]",EC50,α1β1 GABAA receptors,57.6 ± 4.2 µM
same,Emax,α1β1 GABAA receptors; [7],171 ± 22%
same,Hill coefficient (nH),"α1β1 GABAA receptors; α1β1, GABA EC3–7",1.4 ± 0.2
same,EC50,α1β2 GABAA receptors,50 ± 7.9 µM
same,Emax,α1β2 GABAA receptors; [7],271 ± 36%
same,Hill coefficient (nH),"α1β2 GABAA receptors; α1β2, GABA EC3–7",1.5 ± 0.3
same,EC50,α1β3 GABAA receptors,48.3 ± 7.3 µM
same,Emax,α1β3 GABAA receptors; [7],332 ± 64%
same,Hill coefficient (nH),"α1β3 GABAA receptors; α1β3, GABA EC3–7",1.5 ± 0.3
same,EC50,α2β2 GABAA receptors,42.8 ± 17.6 µM
same,Emax,α2β2 GABAA receptors; [7],248 ± 48%
same,Hill coefficient (nH),"α2β2 GABAA receptors; α2β2, GABA EC3–7",1.9 ± 0.5
same,EC50,α3β2 GABAA receptors [1],59.6 ± 12.3 µM
same,Emax,α3β2 GABAA receptors [1]; [7],375 ± 51%
same,Hill coefficient (nH),"α3β2 GABAA receptors [1]; α3β2, GABA EC3–7",1.4 ± 0.2
same,EC50,α5β2 GABAA receptors,47.5 ± 17.9 µM
same,Emax,α5β2 GABAA receptors; [7],136 ± 22%
same,Hill coefficient (nH),"α5β2 GABAA receptors; α5β2, GABA EC3–7",1.7 ± 0.4
same,EC50,TRPV1 channels,33.3 ± 0.1 µM
same,Hill coefficient of TRPV1 activation,TRPV1 channels; 3–300 μM,4.1 ± 0.1
same,Activation of TRPV1 receptors (inward currents),"TRPV1 channels; oocytes expressing TRPV1, up to 300 μM",induced marked inward currents
same,"IGABA,max in the presence of compound",α3β2 GABAA receptors [2],123 ± 3%
same,Activation of GABAA receptors in the absence of GABA,GABAA receptors,Neither piperine nor SCT-66 (up to 300 μM) activated GABAA receptors
same,Body temperature,C57BL/6N mice [3]; 10 mg/kg bodyweight i.p.,34.86 ± 0.29 °C
same,Body temperature,C57BL/6N mice [3]; 30 mg/kg bodyweight i.p.,30.37 ± 0.84 °C
same,Total distance travelled (OF),"C57BL/6N mice [4]; 30 mg/kg bodyweight i.p., 30 min before test, 10 min test, control 39.3 ± 1.9 m",21.0 ± 3.7 m
same,Reduction of ambulation compared to control (OF),C57BL/6N mice [4]; 30 mg/kg i.p.,approximately 50%
same,Doses with significant reduction of ambulation (OF),"C57BL/6N mice [4]; i.p., 30 min before test",≥ 3 mg/kg bodyweight
same,Time spent in the open arms (OA) in % of total time (EPM),"C57BL/6N mice [5]; 0.1 mg/kg bodyweight i.p., vs saline-treated control",did not significantly differ
same,Time spent in the open arms (OA) in % of total time (EPM),"C57BL/6N mice [5]; 0.3 mg/kg bodyweight i.p., 30 min before test, control 28.6 ± 2.1%",43.0 ± 4.2%
same,Effect on ambulation (EPM total distance),C57BL/6N mice [5]; 1 mg/kg bodyweight i.p.,significantly reduced ambulation
same,Time spent in the open arms (OA) in % of total time (EPM),"C57BL/6N mice [5]; 1 mg/kg bodyweight i.p., 30 min before test, control 28.6 ± 2.1%",45.7 ± 6.3%
same,Number of closed arm (CA) entries (EPM),C57BL/6N mice [5]; doses ≥0.3 mg/kg bodyweight i.p.,dropped significantly
same,Seizure threshold (PTZ dose),C57BL/6N mice [6]; 3 mg/kg bodyweight i.p.,46.2 ± 5.4 mg/kg bodyweight PTZ
same,Seizure threshold (PTZ dose),C57BL/6N mice [6]; 30 mg/kg bodyweight i.p.,30.3 ± 3.4 mg/kg bodyweight PTZ
same,Effect on seizure threshold,C57BL/6N mice [6]; doses below 3 mg/kg bodyweight i.p.,did not affect seizure threshold
same,Vasodilatory effects during PTZ tail-vein infusion,"C57BL/6N mice [6]; doses of 10–30 mg/kg, data not shown",observed vasodilatory effects
same,EC50,α1β2γ2S GABAA receptors,52.4 ± 9.4 µM
same,"IGABA,max",α1β2γ2S GABAA receptors,302 ± 27%
